Source: PubChem BioAssay (Broad Institute)
GASC1 inh: KDM4C (human) demethylase inhibition. Q9H3R0. GST-KDM4C 2-372, H3K9me3 peptide, LANCE TR-FRET. inhibition, % at 12.5 µM. actives 0.15% (n = 96,000). AID 720574;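 active = mean replicate inhibition above about 25%, with at least 55% of replicates also reaching it, limit read from the data, passing the limit was not always enough; inconclusive = only one of those two conditions met; inactive = neither condition met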
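Compound: one test concentration per compound; Material: GST-GASC-1 enzyme fragment 2-372; Amount: GASC-1 enzyme at 10 nM final in reaction; Also added: H3K9me3 peptide substrate, Fe(II), 2-oxoglutarate; Technique: LANCE TR-FRET; Times: 30 min demethylation and 1 h detection at room temperature.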
T cruzi growth-1: blocks T. cruzi growth in NIH3T3 culture; T. cruzi beta-gal in NIH3T3, GalScreen luminescence, 90 h; actives 5.9% (n = 77,000); inhibition, % at 8.34 µM;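 active = mean inhibition above about 93%, with at least 55% of replicates each passing it, limit read from the data, passing the limit was not always enough; inconclusive = only one of those two conditions holds; inactive = neither condition holds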
IDH1 mut inh: blocks human IDH1 R132H reductase activity | O75874 | diaphorase/resazurin fluorescence, 60 min | inhibition, % at 10 µM | actives 0.18% (n = 70,000) | AID 624101; in the data active = inhibition above about 34%; inconclusive = no clear call, values can overlap the other calls; inactive = below about 11%;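 note: 0% = DMSO and 100% = no enzyme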
Target sequence (O75874 whole entry R132H): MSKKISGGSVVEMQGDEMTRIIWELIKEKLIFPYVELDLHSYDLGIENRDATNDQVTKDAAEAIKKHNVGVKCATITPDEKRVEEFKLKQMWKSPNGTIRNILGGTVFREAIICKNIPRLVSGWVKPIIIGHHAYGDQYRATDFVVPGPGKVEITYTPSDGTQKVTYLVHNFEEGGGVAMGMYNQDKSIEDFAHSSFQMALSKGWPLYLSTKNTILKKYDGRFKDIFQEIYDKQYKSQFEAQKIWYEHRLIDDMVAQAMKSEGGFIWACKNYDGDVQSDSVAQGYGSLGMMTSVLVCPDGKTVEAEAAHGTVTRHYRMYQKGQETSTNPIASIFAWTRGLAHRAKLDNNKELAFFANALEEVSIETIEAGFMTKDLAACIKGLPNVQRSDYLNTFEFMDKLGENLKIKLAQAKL
Pf Dd2 growth: blocks growth of Plasmodium falciparum Dd2 parasites; actives 2.3% (n = 94,000); activity change, % at 10 µM; P. falciparum Dd2 growth, SYBR Green, 72 h; stronger effect = lower value; in the data active = activity change below about -80%; inconclusive = no clear call, values can overlap the other calls
T cruzi growth-2: blocks T. cruzi growth in NIH3T3 host cells. T. cruzi beta-gal in NIH3T3, GalScreen luminescence, 90 h. shares compounds with T cruzi growth-1. inhibition, % at 8.35 µM. actives 72% (n = 5,600);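 active = mean replicate inhibition above about 95% and at least 55% of replicates individually reaching it, limit read from the data; inconclusive = only one of the two criteria is met; inactive = neither criterion is met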
T cruzi growth-3: inhibitors of T. cruzi proliferation; shares compounds with T cruzi growth-1; T. cruzi beta-gal in NIH3T3, GalScreen luminescence, 90 h; inhibition, % at 2.09 µM; actives 21% (n = 5,600); AID 651740;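 active = mean inhibition above about 95%, with at least 55% of replicates also reaching it, limit read from the data; inconclusive = meets just one of the two conditions; inactive = meets neither condition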;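 note: plate controls were neutral control median for no effect and positive control median for full effect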
NIH3T3 tox: kills mouse NIH/3T3 fibroblasts; shares compounds with T cruzi growth-1; NIH/3T3 viability, CellTiter-Glo ATP luminescence, 90 h; cytotoxicity (signal decrease), % at 8.35 µM; actives 14% (n = 5,600); AID 651742;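 active = mean signal decrease across replicates above about 35% based on untreated-well scatter, with enough replicates individually passing, limit read from the data; inconclusive = no rule stated though some were filed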;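 note: 0% = median of neutral control wells and 100% = median of positive control wells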
NIH3T3 tox 2: NIH/3T3 (mouse) viability loss; shares compounds with T cruzi growth-1; NIH/3T3 viability, CellTiter-Glo ATP luminescence, 90 h; inhibition, % at 24.9 µM; actives 56% (n = 5,600); AID 651744;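 active = mean loss of cell viability signal at or above a set limit, and enough replicates individually reaching it; inconclusive = meets only the mean limit or only the replicate share; inactive = meets neither condition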;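 note: 0% = median of neutral control wells and 100% = median of positive control wells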
* marks the source's active call; other numbers are inactive results; ? = inconclusive; . = no result given. Hits are enriched below; roughly 5.8% of the tested compounds scored in any of these assays.

SMILES	GASC1 inh	T cruzi growth-1	IDH1 mut inh	Pf Dd2 growth	T cruzi growth-2	T cruzi growth-3	NIH3T3 tox	NIH3T3 tox 2
CN(C)CC(=O)N1CCCCN2[C@H](C1)[C@H](c1ccc(-c3cccnc3)cc1)[C@@H]2CO	0	108*	.	-57	97*	2	2	0
CCC(=O)Nc1ccc2c(c1)OC[C@H](C)N(C(=O)c1cnccn1)C[C@@H](C)[C@H](OC)CN(C)C2=O	-1	6	0	30	.	.	.	.
OC[C@@H]1[C@@H](c2ccc(C#Cc3cccnc3)cc2)[C@H]2CN(Cc3ccccc3F)CCCCN12	-1	104*	.	-73	107*	-1	33	102*
O=C(NCCN1CCCC1)[C@H]1[C@H](CO)[C@H]2Cn3c(cccc3=O)[C@@H]1N2C(=O)c1ccccc1	1	96*	.	.	-7	-25	-9	-20
C[C@H](CO)N1C[C@H](C)[C@@H](CN(C)CC2CCCCC2)OCCCC[C@H](C)Oc2ccc(NC(=O)Nc3ccc(F)cc3)cc2C1=O	-1	114*	0	-70	98*	111*	24	103*
CC(C)NC(=O)N(C)C[C@@H]1Oc2cc(C#Cc3cccc(F)c3)ccc2S(=O)(=O)N([C@@H](C)CO)C[C@H]1C	0	36	4	-50	.	.	.	.
COc1ccc(OC)c(C(C)NC(=O)Nc2ccc([N+](=O)[O-])cc2OC)c1 (stereo not given)	.	.	0	.	.	.	.	.
COc1ccc(S(=O)(=O)Nc2ccc3c(c2)C(=O)N([C@H](C)CO)C[C@H](C)[C@@H](CN(C)S(=O)(=O)c2cccs2)OCCCC[C@H](C)O3)cc1	11	42	.	-38	.	.	.	.
C[C@@H]1CN([C@@H](C)CO)S(=O)(=O)c2ccc(-c3ccccc3)cc2O[C@H]1CN(C)Cc1ccncc1	-2	?	2	-29	.	.	.	.
CCN1[C@H](C(=O)NCc2ccc(F)cc2)[C@@H](CO)[C@@H]2Cn3c(ccc(-c4ccccc4OC)c3=O)[C@@H]21	1	104*	.	.	69	18	17	3
COc1ccc(-c2ccc3c(c2)[C@@H]2[C@@H](CCN2C(=O)Cc2cccnc2)[C@@H](CO)N3C)cc1	2	81	.	0	.	.	.	.
C[C@H](CO)N1C[C@H](C)[C@@H](CN(C)Cc2ccccc2)Oc2cc(C#Cc3ccccn3)ccc2S1(=O)=O	-19	106	0	-12	.	.	.	.
CCCN(C)C[C@H]1OCCCC[C@H](C)Oc2ccc(NS(C)(=O)=O)cc2C(=O)N([C@H](C)CO)C[C@H]1C	0	-13	1	-43	.	.	.	.
COc1cccc(S(=O)(=O)N2CCCCN3[C@H](CO)[C@H](c4ccc(-c5ccncc5)cc4)[C@@H]3C2)c1	-1	113*	.	-12	109*	104*	-27	10
COCC#Cc1ccc([C@@H]2[C@H](CO)N3CCCCN(Cc4cncnc4)C[C@@H]23)cc1	1	?	.	19	?	34	-3	-10
COCC(=O)Nc1ccc2c(c1)C(=O)N(C)[C@H]1CC[C@H](CC(=O)Nc3ccccc3OC)O[C@@H]1CO2	.	112*	.	-17	?	-4	10	11
C[C@H]1CN([C@@H](C)CO)C(=O)Cc2cc(NS(=O)(=O)c3cccs3)ccc2O[C@H]1CN(C)Cc1ccc(C(=O)Nc2ccccc2N)cc1	3	.	1	-57	.	.	.	.
C[C@@H]1CCCCO[C@@H](CN(C)C(=O)Nc2ccc(C(F)(F)F)cc2)[C@@H](C)CN([C@@H](C)CO)C(=O)c2cc(N(C)C)ccc2O1	-1	100*	5	20	111*	39	-4	-25
CC(C)(CCO[C@@H]1O[C@H](CO[C@@H]2OC[C@@H](O)[C@H](O)[C@H]2O)[C@@H](O)[C@H](O)[C@H]1O)C[C@@H]1C(C(=O)O)=CC[C@]2(C(=O)O)C1=CCC1[C@@]3(C)CC[C@H](O[C@@H]4O[C@H](CO[C@@H]5O[C@H](CO)[C@@H](O)[C@H](O)[C@H]5O)[C@@H](O)[C@H](O)[C@H]4O)C(C)(C)C3CC[C@]12C (stereo not given in full)	.	.	4	.	.	.	.	.
